# Data as given in ChEMBL document CHEMBL1151196, “Chemical constituents from the mangrove plant, Aegiceras corniculatum” (J Nat Prod, 2004).
# Assays:
# Type in all cases: functional, cell-based
# HL-60 = experiment: Cytotoxicity against human HL60 cells after 48 hrs by MTT assay; conditions: HL-60, 48 h
# Method in brief: (§1)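 Cells kept in RPMI-1640 with 10% FBS, penicillin and streptomycin, at 37 °C under 5% CO2. Seeded at 2000/mL and grown 24 h, then given serial dilutions (100 to 1 μg/mL; DMSO stock diluted in medium). Vehicle control was 0.1% DMSO. After 48 h, MTT added for 4 h. Formazan dissolved in acid-isopropanol and read at 570 nm. Run in triplicate.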
# HeLa = experiment: Cytotoxicity against human HeLa cells after 48 hrs by MTT assay; method in brief: as §1
# Bel-7402 = experiment: Cytotoxicity against human Bel7402 cells after 48 hrs by MTT assay; conditions: Bel-7402, 48 h; method in brief: as §1
# U-937 = experiment: Cytotoxicity against human U937 cells after 48 hrs by MTT assay; conditions: U-937, 48 h; method in brief: as §1
compound,measurement,setting,value
CCCCCCCCCCCC1=C(O)/C(=C2\C(=O)Oc3c2cc(OC)c(O)c3CCCCCCCCCCC)OC1=O,IC50,HL-60,> 100 µg/mL
same,IC50,HeLa,> 100 µg/mL
same,IC50,Bel-7402,> 100 µg/mL
same,IC50,U-937,> 100 µg/mL
CCCCCCCCCCCC1=C(O)C(=O)c2c(CCCCCCCCCCC)cc(O)cc2C1=O,IC50,HL-60,> 100 µg/mL
same,IC50,HeLa,> 100 µg/mL
same,IC50,Bel-7402,> 100 µg/mL
same,IC50,U-937,> 100 µg/mL
CCCCCCCCCc1cc(O)cc(O)c1OC,IC50,HL-60,> 100 µg/mL
same,IC50,HeLa,> 100 µg/mL
same,IC50,Bel-7402,> 100 µg/mL
same,IC50,U-937,> 100 µg/mL
CCCCCCCCCCCC1=C(O)C(=O)C=C(OCC)C1=O,IC50,HL-60,2.5 µg/mL
same,IC50,HeLa,3.9 µg/mL
same,IC50,Bel-7402,2.7 µg/mL
same,IC50,U-937,1.3 µg/mL
CCCCCCCCCCCC1=C(OC(C)=O)C(=O)C=C(OC)C1=O,IC50,HL-60,> 100 µg/mL
same,IC50,HeLa,> 100 µg/mL
same,IC50,Bel-7402,> 100 µg/mL
same,IC50,U-937,> 100 µg/mL
CCCCCCCCCCCC1=CC(=O)C=C(OC)C1=O,IC50,HL-60,> 100 µg/mL
same,IC50,HeLa,> 100 µg/mL
same,IC50,Bel-7402,> 100 µg/mL
same,IC50,U-937,> 100 µg/mL
CCCCCCCCCCCC1=C(O)C(=O)c2c(oc3c(CCCCCCCCCCC)c(O)c(OC)cc23)C1=O,IC50,HL-60,> 100 µg/mL
same,IC50,HeLa,> 100 µg/mL
same,IC50,Bel-7402,> 100 µg/mL
same,IC50,U-937,> 100 µg/mL
CCCCCCCCCCCC1=C(O)C(=O)c2c(oc3cc(OC)c(O)c(CCCCCCCCCCC)c23)C1=O,IC50,HL-60,> 100 µg/mL
same,IC50,HeLa,> 100 µg/mL
same,IC50,Bel-7402,> 100 µg/mL
same,IC50,U-937,> 100 µg/mL
CCCCCCCCCCCC1=C(O)C(=O)C=C(OC)C1=O [5-O-METHYLEMBELIN],IC50,HL-60,3 µg/mL
same,IC50,HeLa,9 µg/mL
same,IC50,Bel-7402,3.6 µg/mL
same,IC50,U-937,1.5 µg/mL
COc1cc2c(c(OC)c1OC)-c1ccc(OC)c(=O)cc1[C@@H](NC(C)=O)CC2 [COLCHICINE],IC50,Bel-7402,0.4 µg/mL
same,IC50,U-937,0.1 µg/mL
